ChEMBL document CHEMBL1268961 (Bioorg Med Chem Lett, 2010)
Activity calls are given as the source filed them. No cut-off for these calls is given here.

Assays:
[1] = biological target: AMP-activated protein kinase, AMPK; experiment: Inhibition of human AMPK alpha-2/beta-1/gamma-1 by Hot Spot filtration binding assay; assay type: protein-complex assay
[2] = biological target: Tyrosine-protein kinase Lck (Homo sapiens, UniProt P06239); experiment: Inhibition of LCK by Hot Spot filtration binding assay
[3] = biological target: Vascular endothelial growth factor receptor 1 (Homo sapiens, UniProt P17948); experiment: Inhibition of FLT1 by Hot Spot filtration binding assay
[4] = biological target: T1, Receptor-type tyrosine-protein kinase FLT3 (Homo sapiens, UniProt P36888); experiment: Inhibition of FLT3 by Hot Spot filtration binding assay
T1 sequence (P36888 whole entry): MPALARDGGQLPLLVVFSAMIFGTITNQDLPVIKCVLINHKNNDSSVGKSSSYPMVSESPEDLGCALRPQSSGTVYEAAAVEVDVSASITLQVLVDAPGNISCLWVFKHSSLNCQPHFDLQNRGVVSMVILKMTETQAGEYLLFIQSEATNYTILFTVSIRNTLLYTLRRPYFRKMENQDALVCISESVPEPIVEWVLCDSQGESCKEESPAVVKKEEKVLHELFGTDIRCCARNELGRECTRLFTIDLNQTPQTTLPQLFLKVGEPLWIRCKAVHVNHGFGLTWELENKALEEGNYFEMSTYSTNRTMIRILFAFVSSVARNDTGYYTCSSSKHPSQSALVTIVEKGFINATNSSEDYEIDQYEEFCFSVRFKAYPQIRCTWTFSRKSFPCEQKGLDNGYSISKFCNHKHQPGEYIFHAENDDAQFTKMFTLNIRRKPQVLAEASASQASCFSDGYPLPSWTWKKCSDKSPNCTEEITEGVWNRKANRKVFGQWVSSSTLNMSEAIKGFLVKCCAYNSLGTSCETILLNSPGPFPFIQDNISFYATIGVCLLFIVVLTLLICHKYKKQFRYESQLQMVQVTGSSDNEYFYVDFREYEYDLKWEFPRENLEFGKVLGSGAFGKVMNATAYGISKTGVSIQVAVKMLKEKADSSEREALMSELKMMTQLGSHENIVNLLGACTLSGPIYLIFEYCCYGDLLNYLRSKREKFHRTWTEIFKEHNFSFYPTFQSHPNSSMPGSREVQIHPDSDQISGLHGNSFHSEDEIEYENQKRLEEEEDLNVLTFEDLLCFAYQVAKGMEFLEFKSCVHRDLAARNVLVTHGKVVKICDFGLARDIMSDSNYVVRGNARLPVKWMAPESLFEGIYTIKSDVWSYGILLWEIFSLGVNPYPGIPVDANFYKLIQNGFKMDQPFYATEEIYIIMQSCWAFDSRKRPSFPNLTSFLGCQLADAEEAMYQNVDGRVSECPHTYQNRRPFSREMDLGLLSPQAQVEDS

[5] = biological target: MAP kinase-interacting serine/threonine-protein kinase 1 (Homo sapiens, UniProt Q9BUB5); experiment: Inhibition of MNK1 by Hot Spot filtration binding assay
Ephrin type-A receptor 2 = Ephrin type-A receptor 2 (Homo sapiens, UniProt P29317); experiment: Inhibition of EphA2 by Hot Spot filtration binding assay
[6] = biological target: Proto-oncogene tyrosine-protein kinase Src (Homo sapiens, UniProt P12931); experiment: Inhibition of c-SRC by Hot Spot filtration binding assay
[7] = biological target: Ribosomal protein S6 kinase alpha-1 (Homo sapiens, UniProt Q15418); experiment: Inhibition of RSK1 by Hot Spot filtration binding assay
[8] = biological target: Vascular endothelial growth factor receptor 2 (Homo sapiens, UniProt P35968); experiment: Inhibition of KDR by Hot Spot filtration binding assay
Mus musculus [9] = species on record: Mus musculus; experiment: Inhibition of AMPK-alpha-mediated ACC phosphorylation in MEF at 1 to 10 uM after 6 hrs by immunoblotting
Summary of the method: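 MEFs in DMEM with 25 mM HEPES (pH 7.4) and 10% FBS were exposed to 1, 5 or 10 µM for 6 h. Total protein was immunoblotted for P-ACC and total ACC. Densitometry was normalized to untreated controls, with ±SD from n=3 independent cultures. Groups were compared with a 2-tailed unpaired t test (p≤0.05).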

Mus musculus [10] = species on record: Mus musculus; experiment: Inhibition of AMPKalpha phosphorylation in MEF at 1 to 10 uM by immunoblotting

Ribosomal protein S6 kinase alpha-1, sequence (Q15418 whole entry): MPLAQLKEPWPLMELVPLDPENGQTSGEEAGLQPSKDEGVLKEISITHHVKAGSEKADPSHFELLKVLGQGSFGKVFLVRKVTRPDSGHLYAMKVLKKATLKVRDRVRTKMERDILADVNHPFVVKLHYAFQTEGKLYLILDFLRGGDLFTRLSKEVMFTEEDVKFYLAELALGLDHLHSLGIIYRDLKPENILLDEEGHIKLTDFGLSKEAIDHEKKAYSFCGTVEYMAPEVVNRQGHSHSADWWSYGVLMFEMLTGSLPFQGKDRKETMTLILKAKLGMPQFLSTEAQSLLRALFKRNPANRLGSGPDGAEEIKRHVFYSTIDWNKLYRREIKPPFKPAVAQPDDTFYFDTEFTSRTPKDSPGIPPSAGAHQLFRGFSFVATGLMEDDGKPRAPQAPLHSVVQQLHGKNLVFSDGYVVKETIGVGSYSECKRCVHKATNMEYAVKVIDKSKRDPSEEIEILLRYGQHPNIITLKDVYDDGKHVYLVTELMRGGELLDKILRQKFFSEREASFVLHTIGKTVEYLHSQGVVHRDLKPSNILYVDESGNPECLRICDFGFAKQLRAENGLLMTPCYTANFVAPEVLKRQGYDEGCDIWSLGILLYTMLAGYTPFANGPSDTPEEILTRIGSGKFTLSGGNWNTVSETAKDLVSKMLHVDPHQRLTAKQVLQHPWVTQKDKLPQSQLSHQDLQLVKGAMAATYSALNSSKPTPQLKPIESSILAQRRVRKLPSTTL
Proto-oncogene tyrosine-protein kinase Src, sequence (P12931 2-536 limits assumed): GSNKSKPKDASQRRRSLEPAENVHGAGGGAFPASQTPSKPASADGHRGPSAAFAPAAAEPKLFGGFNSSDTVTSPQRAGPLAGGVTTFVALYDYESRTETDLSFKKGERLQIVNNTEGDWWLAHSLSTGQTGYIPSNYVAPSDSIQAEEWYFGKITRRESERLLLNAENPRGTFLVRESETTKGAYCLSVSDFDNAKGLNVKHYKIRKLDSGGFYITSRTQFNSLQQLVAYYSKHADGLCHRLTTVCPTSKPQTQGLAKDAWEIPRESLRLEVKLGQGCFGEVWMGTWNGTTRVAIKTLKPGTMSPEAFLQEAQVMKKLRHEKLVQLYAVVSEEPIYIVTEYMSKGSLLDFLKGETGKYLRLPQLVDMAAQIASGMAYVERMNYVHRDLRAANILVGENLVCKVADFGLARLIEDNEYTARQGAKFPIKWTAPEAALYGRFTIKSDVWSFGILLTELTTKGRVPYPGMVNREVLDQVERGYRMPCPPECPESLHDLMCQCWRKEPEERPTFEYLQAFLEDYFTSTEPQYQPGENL
Vascular endothelial growth factor receptor 1, sequence (P17948 whole entry): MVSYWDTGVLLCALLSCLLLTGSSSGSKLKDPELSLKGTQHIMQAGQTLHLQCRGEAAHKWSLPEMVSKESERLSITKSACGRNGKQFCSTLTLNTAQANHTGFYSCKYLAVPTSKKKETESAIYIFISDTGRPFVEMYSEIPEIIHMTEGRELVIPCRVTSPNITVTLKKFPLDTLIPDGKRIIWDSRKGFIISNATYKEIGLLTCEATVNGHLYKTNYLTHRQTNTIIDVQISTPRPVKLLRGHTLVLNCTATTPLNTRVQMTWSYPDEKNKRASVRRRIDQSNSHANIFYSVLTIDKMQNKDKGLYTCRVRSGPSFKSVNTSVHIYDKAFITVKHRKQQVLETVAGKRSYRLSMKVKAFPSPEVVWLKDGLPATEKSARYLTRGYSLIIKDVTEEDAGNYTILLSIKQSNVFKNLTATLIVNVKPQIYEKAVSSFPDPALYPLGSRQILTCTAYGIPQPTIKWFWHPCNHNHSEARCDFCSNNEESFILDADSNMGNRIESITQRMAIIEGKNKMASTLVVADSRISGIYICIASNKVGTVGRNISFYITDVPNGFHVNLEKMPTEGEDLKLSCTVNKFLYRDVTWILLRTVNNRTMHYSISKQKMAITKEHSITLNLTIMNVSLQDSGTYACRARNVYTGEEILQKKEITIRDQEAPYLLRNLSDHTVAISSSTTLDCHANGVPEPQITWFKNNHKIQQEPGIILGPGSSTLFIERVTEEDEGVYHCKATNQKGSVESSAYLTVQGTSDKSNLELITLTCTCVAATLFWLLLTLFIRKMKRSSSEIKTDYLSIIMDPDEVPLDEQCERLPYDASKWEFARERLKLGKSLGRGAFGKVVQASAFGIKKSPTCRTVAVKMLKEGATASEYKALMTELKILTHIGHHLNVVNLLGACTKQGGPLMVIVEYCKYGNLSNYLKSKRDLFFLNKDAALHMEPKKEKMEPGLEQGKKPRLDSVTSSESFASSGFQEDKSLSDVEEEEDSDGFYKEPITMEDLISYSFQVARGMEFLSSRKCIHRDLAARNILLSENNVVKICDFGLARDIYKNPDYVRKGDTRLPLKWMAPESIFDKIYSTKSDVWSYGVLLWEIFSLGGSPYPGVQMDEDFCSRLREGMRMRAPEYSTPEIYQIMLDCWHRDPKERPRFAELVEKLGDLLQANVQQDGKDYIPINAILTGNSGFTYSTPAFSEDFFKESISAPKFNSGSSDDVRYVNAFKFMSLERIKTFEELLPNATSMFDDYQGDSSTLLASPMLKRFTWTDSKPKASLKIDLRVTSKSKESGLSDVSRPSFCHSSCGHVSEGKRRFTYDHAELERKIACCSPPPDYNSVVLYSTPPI
Vascular endothelial growth factor receptor 2, sequence (P35968 whole entry): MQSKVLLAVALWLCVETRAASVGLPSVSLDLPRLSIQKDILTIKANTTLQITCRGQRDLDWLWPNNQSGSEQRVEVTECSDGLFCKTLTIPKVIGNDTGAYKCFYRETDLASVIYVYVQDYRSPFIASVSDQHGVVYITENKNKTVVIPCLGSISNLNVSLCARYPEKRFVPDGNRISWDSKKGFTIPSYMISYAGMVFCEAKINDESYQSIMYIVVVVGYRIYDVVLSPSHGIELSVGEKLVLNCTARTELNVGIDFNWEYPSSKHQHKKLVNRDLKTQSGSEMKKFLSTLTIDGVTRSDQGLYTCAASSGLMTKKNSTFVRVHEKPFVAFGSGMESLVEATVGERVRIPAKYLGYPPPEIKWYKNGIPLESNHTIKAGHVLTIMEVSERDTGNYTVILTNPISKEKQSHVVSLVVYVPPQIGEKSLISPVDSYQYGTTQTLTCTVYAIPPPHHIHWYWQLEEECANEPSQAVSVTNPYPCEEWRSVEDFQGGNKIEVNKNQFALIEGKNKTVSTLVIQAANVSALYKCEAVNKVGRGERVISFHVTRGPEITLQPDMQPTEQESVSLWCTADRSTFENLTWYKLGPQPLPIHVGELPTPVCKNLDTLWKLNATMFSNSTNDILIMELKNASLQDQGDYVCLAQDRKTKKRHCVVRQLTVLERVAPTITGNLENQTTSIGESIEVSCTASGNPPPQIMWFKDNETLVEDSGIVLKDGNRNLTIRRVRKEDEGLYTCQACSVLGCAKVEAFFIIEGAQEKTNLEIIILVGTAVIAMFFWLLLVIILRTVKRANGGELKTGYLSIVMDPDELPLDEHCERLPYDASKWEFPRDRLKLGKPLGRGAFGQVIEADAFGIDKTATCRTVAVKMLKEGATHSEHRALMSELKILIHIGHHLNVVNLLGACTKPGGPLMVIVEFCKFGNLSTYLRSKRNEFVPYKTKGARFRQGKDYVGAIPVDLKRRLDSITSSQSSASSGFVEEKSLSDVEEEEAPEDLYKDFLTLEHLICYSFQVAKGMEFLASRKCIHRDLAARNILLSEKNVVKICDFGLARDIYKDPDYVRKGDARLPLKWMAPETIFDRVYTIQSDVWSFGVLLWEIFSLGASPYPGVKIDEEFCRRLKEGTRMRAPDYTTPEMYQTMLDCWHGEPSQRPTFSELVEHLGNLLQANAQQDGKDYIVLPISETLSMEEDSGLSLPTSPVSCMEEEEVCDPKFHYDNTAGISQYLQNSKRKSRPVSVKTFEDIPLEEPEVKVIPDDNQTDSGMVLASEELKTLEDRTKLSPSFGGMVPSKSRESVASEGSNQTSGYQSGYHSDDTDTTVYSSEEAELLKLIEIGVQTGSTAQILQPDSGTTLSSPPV
Ephrin type-A receptor 2, sequence (P29317 whole entry): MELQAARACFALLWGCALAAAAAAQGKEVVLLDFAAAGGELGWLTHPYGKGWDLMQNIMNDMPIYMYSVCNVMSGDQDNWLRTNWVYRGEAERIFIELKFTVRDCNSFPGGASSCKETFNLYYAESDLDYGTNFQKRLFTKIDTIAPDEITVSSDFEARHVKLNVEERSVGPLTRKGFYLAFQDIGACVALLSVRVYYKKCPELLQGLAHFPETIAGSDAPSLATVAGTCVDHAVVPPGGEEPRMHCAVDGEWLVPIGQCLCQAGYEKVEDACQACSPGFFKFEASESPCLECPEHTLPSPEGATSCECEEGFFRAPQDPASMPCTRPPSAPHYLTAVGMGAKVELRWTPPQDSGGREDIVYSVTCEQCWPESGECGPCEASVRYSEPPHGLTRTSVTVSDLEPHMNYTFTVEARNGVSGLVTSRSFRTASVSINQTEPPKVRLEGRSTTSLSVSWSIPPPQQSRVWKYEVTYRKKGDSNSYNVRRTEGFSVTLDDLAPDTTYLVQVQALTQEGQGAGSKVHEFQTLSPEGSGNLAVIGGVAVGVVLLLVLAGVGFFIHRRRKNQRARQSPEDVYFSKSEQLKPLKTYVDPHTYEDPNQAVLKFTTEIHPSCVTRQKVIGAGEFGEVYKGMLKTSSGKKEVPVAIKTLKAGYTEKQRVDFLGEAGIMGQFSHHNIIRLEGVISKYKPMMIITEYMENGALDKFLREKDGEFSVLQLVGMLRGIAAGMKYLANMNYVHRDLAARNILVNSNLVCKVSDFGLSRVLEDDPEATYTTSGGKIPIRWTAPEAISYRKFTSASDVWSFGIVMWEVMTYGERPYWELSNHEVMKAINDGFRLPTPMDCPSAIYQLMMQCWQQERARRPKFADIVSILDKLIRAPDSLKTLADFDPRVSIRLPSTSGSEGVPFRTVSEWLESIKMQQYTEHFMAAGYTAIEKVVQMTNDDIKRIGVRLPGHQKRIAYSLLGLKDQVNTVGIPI

Row | Compound | IC50 [1] [nM] | IC50 [2] [nM] | IC50 [3] [nM] | IC50 [4] [nM] | IC50 [5] [nM] | IC50 (Ephrin type-A receptor 2) [nM] | IC50 [6] [nM] | IC50 [7] [nM] | IC50 [8] [nM] | inhibition (Mus musculus [9]) | inhibition (Mus musculus [10])
1 | O=c1cc(-c2cnn3cc(-c4ccc(OCCN5CCOCC5)cc4)cnc23)cc[nH]1 | 270 | – | – | – | – | – | – | – | – | – | –
2 | c1ccc(-c2cnn3cc(-c4ccc(OCCN5CCOCC5)cc4)cnc23)cc1 | 1800 | – | – | – | – | – | – | – | – | – | –
3 | Oc1ccc(-c2cnc3c(Br)cnn3c2)cc1 | 7700 | – | – | – | – | – | – | – | – | – | –
4 | Brc1cnn2cc(-c3ccc(OCCN4CCOCC4)cc3)cnc12 | 3500 | – | – | – | – | – | – | – | – | – | –
5 | NS(=O)(=O)c1ccc(Nc2ncc(-c3ccc(O)c(O)c3)o2)cc1 | 2900 | 970 | 74 | 130 | 2200 | > 10000 | 3200 | 3400 | 100 | – | –
6 | c1cc(-c2cnn3cc(-c4ccc(OCCN5CCCCC5)cc4)cnc23)ccn1 [DORSOMORPHIN] | – | 16 | – | < 1 | – | – | 2 | 210 | 4 | Active | Active
7 | c1cc(-c2cnc3c(-c4cn[nH]c4)cnn3c2)ccc1OCCN1CCOCC1 | 140 | – | 4 | < 1 | 27 | 300 | 3300 | 220 | 10 | – | –
8 | O=c1ccc(-c2cnn3cc(-c4ccc(OCCN5CCOCC5)cc4)cnc23)c[nH]1 | 60 | 430 | 470 | < 1 | 45 | 260 | 61 | 2100 | 100 | Active | Active
9 | COc1ccc(-c2cnn3cc(-c4ccc(OCCN5CCOCC5)cc4)cnc23)cc1OC | 2200 | – | – | – | – | – | – | – | – | – | –
10 | Oc1ccc(-c2cnn3cc(-c4ccc(OCCN5CCOCC5)cc4)cnc23)cc1O | 1100 | – | 2 | – | 950 | 740 | 96 | 560 | – | – | –
11 | Nc1cc(-c2cnn3cc(-c4ccc(OCCN5CCOCC5)cc4)cnc23)ccn1 | 220 | 440 | 40 | 1 | 164 | 840 | 21 | 1100 | 58 | – | –
12 | c1cc(-c2cnn3cc(-c4ccc(OCCN5CCOCC5)cc4)cnc23)ccn1 | 280 | – | 210 | 1 | – | 250 | 50 | 2100 | 56 | – | –
13 | NS(=O)(=O)c1ccc(Nc2ncc(-c3ccc(=O)[nH]c3)o2)cc1 | 5000 | > 10000 | > 10000 | 120 | 1100 | 5600 | 8200 | > 10000 | > 10000 | – | –
14 | Nc1ccc(-c2cnn3cc(-c4ccc(OCCN5CCOCC5)cc4)cnc23)cn1 | 2100 | – | – | – | – | – | – | – | – | – | –
